Measured values: ChEMBL document CHEMBL4038313, “Expanding the Antiviral Spectrum of 3-Fluoro-2-(phosphonomethoxy)propyl Acyclic Nucleoside Phosphonates: Diamyl Aspartate Amidate Prodrugs” (J Med Chem, 2017)
pEC50: −log10 of the molar value.

Legend:
[1] = Selectivity index, ratio of CC50 for human PHA-stimulated PBMC to IC50 for CXCR4-tropic HIV-1 NL4-3 infected in human PHA-stimulated PBMC
[2] = system: Hepatitis B virus; experiment: Antiviral activity against HBV ayw1 infected in human HepG2(2.2.15) cells assessed as reduction in viral replication by measuring intracellular viral DNA copy number after 6 days byr by real-time qPCR assay; type: functional, cell-based; settings: ayw1, HepG2 2.2.15, 144 h
Summary of the method: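 Run as the HepG2.2.15 6-day assay (triplicate compound, medium with compound renewed at day 3). At the end, total intracellular DNA was isolated from the cells and HBV DNA copy number measured by TaqMan qPCR. EC50/EC90 derived; SI is CC50/EC50.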

[3] = Stability of the compound in phosphate buffer of pH 8 at 1 mg after 14 hrs by 31P NMR spectroscopy; type: physicochemical; settings: read-out: Stability
Summary of the method: (§1)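 1 mg compound in 0.2 mL acetone-d6 plus 0.3 mL pH 8 buffer (0.1 M Na2HPO4 adjusted with 0.1 M HCl). In situ 31P NMR (202 MHz) at 37 °C, spectra every 30 min over 14 h.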

[4] = Stability of the compound in pH 1 buffer at 2 mg after 5 hrs by 31P NMR spectroscopy; type: physicochemical; settings: pH 1, 5 h
Summary of the method: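 2.0 mg compound in 0.2 mL acetone-d6 plus 0.3 mL pH 1 buffer (equal parts 0.2 M HCl and 0.2 M KCl). In situ 31P NMR (202 MHz) at 37 °C, spectra every 30 min over 14 h.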

[5] = Selectivity index, ratio of CC50 for human PHA-stimulated PBMCs to IC50 for CCR5 tropic HIV1 BaL infected in human PHA-stimulated PBMC
[6] = Selectivity index, ratio of CC50 for HepG2.2.15 cells to EC50 for HBV ayw1 infected in human HepG2(2.2.15) cells assessed as reduction in viral replication by measuring extracellular viral DNA copy
Summary of the method: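 HepG2.2.15 cells (two copies of HBV ayw1 genome), 1.5 × 10^4/well in DMEM with 2% FBS and 380 μg/mL G418. After 16–24 h, compound added in triplicate, medium with compound renewed at day 3. Supernatant collected at day 6, Pronase-treated, and extracellular HBV DNA measured by TaqMan qPCR (precore/core) against an HBV DNA standard curve. EC50/EC90 derived; CC50 by MTS uptake.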

[7] = system: Human immunodeficiency virus 1; experiment: Antiviral activity against CCR5 tropic HIV1 BaL infected in human TZM-bl cells assessed as inhibition of virus-induced cytopathic effect preincubated with cells for 30 mins followed by viral infection measured after 48 hrs in presence of p-24 HIV-1 Ag by luciferase reporter gene assay; type: functional, cell-based; settings: Human immunodeficiency virus 1, BaL
Summary of the method: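 TZM-bl cells, 1 × 10^4 per well in DMEM with 10% FBS and 10 mM […], incubated 30 min at 37 °C with compound. Then HIV-1 NL4.3 (X4) or BaL (R5) added at 100 pg p24 Ag per well. After 48 h, cells lysed with luciferase substrate. Tat-induced luminescence read after 10 min dark incubation as a measure of replication.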

[8] = Selectivity index, ratio of CC50 for HEL cells to EC50 for thymidine kinase expressing Varicella-Zoster virus Oka; type: toxicity; settings: human, read-out: Ratio CC50/EC50
Summary of the method: (§2)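 HEL fibroblast monolayers inoculated with 100 CCID50 HCMV (AD-169, Davis) or 20 PFU VZV (TK+ Oka, TK− 07-1). Adsorbed 1–2 h, inoculum removed, then incubated with compound dilutions. HCMV cytopathicity or VZV plaques scored once untreated infected controls reached completion. EC50 is 50% reduction. SI is CC50/EC50, and the potency ratio is the ratio of EC50s.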

[9] = system: Human immunodeficiency virus 1; experiment: Potency index, ratio of (S)-9-[3-Fluoro-2-(phosphonomethoxy)propyl]adenine EC50 to compound EC50 for CCR5 tropic HIV1 BaL infected in human TZM-bl cells; type: functional
[10] = Cytotoxicity against human MT4 cells assessed as reduction in cell viability after 6 days by XTT tetrazolium dye-based assay
Summary of the method: (§3)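 MT-4 cells, 1 × 10^4 per well, given compound dilutions and wild-type NL4-3 or K65R NL4-3. Virus titred to give 85–95% cell killing at day 6. Incubated 6 days at 37 °C, 5% CO2. Viability read by XTT at 450/650 nm. EC50 from CPE reduction and toxicity from uninfected drug wells, by four-parameter fit. Fold change is K65R EC50 over wild-type EC50.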

[11] = Cytotoxic activity against HEL cells assessed as reduction in cell proliferation after 3 days by coulter counting method; type: cell-based; settings: human
Summary of the method: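 HEL cells seeded at 5 × 10^3/well, grown 24 h, then given compound for 3 days at 37 °C. Cell number counted by Coulter counter. CC50 is 50% reduction of proliferation relative to untreated controls, read from graphic plots.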

[12] = system: Human immunodeficiency virus 1; experiment: Potency index, ratio of (S)-9-[3-Fluoro-2-(phosphonomethoxy)propyl]adenine EC50 to compound EC50 for CXCR4-tropic HIV-1 NL4-3 infected in human TZM-bl cells; type: functional
[13] = system: Human betaherpesvirus 5; experiment: Antiviral activity against HCMV Davis strain infected in HEL cells assessed as inhibition of virus-induced cytopathic effect; type: functional, cell-based; settings: Human betaherpesvirus 5, Davis; summary of the method: as §2
[14] = Cytotoxicity against human TZM-bl cells assessed as cell viability by tetrazolium dye assay; type: cell-based
[15] = system: Human alphaherpesvirus 3; experiment: Potency index, ratio of (S)-9-[3-Fluoro-2-(phosphonomethoxy)propyl]adenine EC50 to compound EC50 for thymidine kinase deficient Varicella-Zoster virus 07-1; type: functional; summary of the method: as §2
[16] = system: Human alphaherpesvirus 3; experiment: Potency index, ratio of (S)-9-[3-Fluoro-2-(phosphonomethoxy)propyl]adenine EC50 to compound EC50 for thymidine kinase expressing Varicella-Zoster virus Oka; type: functional, strain Oka vaccine; summary of the method: as §2
[17] = Stability of the compound in phosphate buffer of pH 8 at 1 mg after 1 hr by 31P NMR spectroscopy; type: physicochemical; settings: pH 8, 1 h; summary of the method: as §1
[18] = system: Human immunodeficiency virus 1; experiment: Antiviral activity against CXCR4-tropic HIV-1 NL4-3 infected in human MT4 cells assessed as inhibition of virus-induced cytopathic effect after 6 days by XTT dye based assay; type: functional, cell-based; settings: Human immunodeficiency virus 1, NL4-3, MT4, 144 h; summary of the method: as §3
[19] = Cytotoxicity against human PHA-stimulated PBMC assessed as cell viability by tetrazolium dye assay; type: cell-based
[20] = Selectivity index, ratio of CC50 for human TZM-bl cells to EC50 for CXCR4-tropic HIV-1 NL4-3 infected in human TZM-bl cells; type: toxicity, cell-based; settings: read-out: Ratio CC50/EC50
[21] = system: Human betaherpesvirus 5; experiment: Antiviral activity against Human cytomegalovirus AD169 infected in HEL cells assessed as inhibition of virus-induced cytopathic effect; type: functional, cell-based; settings: Human betaherpesvirus 5, AD169, HEL; summary of the method: as §2
[22] = Selectivity index, ratio of CC50 for HEL cells to EC50 for thymidine kinase deficient Varicella-Zoster virus 07-1; type: toxicity; settings: human, read-out: Ratio CC50/EC50; summary of the method: as §2
[23] = Cytotoxic activity against HEL cells assessed as alteration of cell morphology after 3 days by microscopic method; type: cell-based; settings: human
Summary of the method: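 HEL cells with compound; MCC is the lowest concentration giving microscopically detectable alteration of cell morphology.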

CCCCCOC(=O)C[C@H](NP(=O)(CO[C@H](CF)Cn1cnc2c(N)ncnc21)Oc1ccccc1)C(=O)OCCCCC (some centres undefined)
Ratio CC50/IC50 [1]: >827 | pEC50 [2]: 7.70 | EC90 [2]: 6.08 µM | remaining at 14 h [3]: 58% | Stability [4]: Stable | Ratio CC50/IC50 [5]: >113 | Ratio CC50/EC50 [6]: 2256 | pEC50 [7]: 8.40 | selectivity ratio [8]: 39 | Ratio EC50 [9]: 1500 | CC50 at 144 h [10]: > 1 µM | CC50 at 72 h [11]: 1.96 µM | Ratio EC50 [12]: 600 | pEC50 [13]: 5.20 | CC50 [14]: 33.2 µM | Ratio EC50 [15]: 2000 | Ratio EC50 [16]: 2000 | Stability [17]: Stable | pEC50 [18]: 7.52 | CC50 [19]: 2.48 µM | selectivity ratio [20]: 3320 | pEC50 [21]: 5.40 | selectivity ratio [22]: 34 | MCC at 72 h [23]: 31.4 µM
